The source of these data is ChEMBL document CHEMBL3421605, “Structure-activity relationship studies of SEN12333 analogues: determination of the optimal requirements for binding affinities at α7 nAChRs through incorporation of known structural motifs” (Eur J Med Chem, 2015).

The target in test [1] is T1, Neuronal acetylcholine receptor subunit alpha-7 (Rattus norvegicus, UniProt Q05941). As to the kind of experiment: Displacement of [3H]epibatidine from rat alpha7 nAChR transfected in HEK293 cells by liquid scintillation counting. The test is classed as cell-based. The procedure, abridged:
(§1)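 Stably transfected HEK293 cells scraped at >80% confluence into 50 mM Tris·HCl pH 7.4 at 4 °C and spun at 10,000 g. Pellet homogenised and spun at 36,000 g for 10 min at 4 °C, then resuspended. Competition against racemic [3H]epibatidine at ~500 pM (α3β4, α4β2) or ~2 nM (α7). Nonspecific binding with 300 µM nicotine. GF/C filters pretreated with 0.5% PEI. Ki derived.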
(In general: In a radioligand displacement assay an active substance lowers the binding of a labelled ligand.)

The target in test [2] is Neuronal acetylcholine receptor; alpha4/beta2 (Rattus norvegicus, UniProt P09483+P12390). As to the kind of experiment: Displacement of [3H]epibatidine from rat alpha4beta2 nAChR transfected in HEK293 cells by liquid scintillation counting. The test is classed as cell-based. The procedure, abridged:
as §1

Test [3] addresses Neuronal acetylcholine receptor; alpha3/beta4 (Rattus norvegicus, UniProt P04757+P12392). Put plainly: Displacement of [3H]epibatidine from rat alpha3beta4 nAChR transfected in HEK293 cells by liquid scintillation counting. The test is classed as cell-based. The procedure, abridged:
as §1

Test [4] concerns the target T1, Neuronal acetylcholine receptor subunit alpha-7. As to the kind of experiment: Agonist activity at rat alpha7 nAChR expressed in GH4C1 cells by fluorescent calcium assay. The format is cell-based, GH4-C1. The essentials:
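GH4C1 cells stably expressing rat α7 loaded with Fluo4 Direct dye. Baseline fluorescence read, then compound added, and peak/base ratios taken; >1.00 taken as agonism. Tested at 0.03, 0.1, 0.3, 1, 3 and 10 µM (one compound at 0.001–0.3 µM), n = 3. EC50 from dose–response curves.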

For test [5] the target is unchanged. Put plainly: Agonist activity at rat alpha7 nAChR expressed in GH4C1 cells by patch-clamp electrophysiology assay. The format is cell-based, GH4-C1.
The target in test [6] is Neuronal acetylcholine receptor subunit alpha-7 (Rattus norvegicus) (UniProt Q05941). Put plainly: Agonist activity at rat alpha7 nAChR expressed in GH4C1 cells by patch-clamp electrophysiology assay relative to acetylcholine. The test is classed as cell-based. The note with it: GH4-C1.
Chain of Neuronal acetylcholine receptor subunit alpha-7 (Rattus norvegicus) (Q05941 whole entry): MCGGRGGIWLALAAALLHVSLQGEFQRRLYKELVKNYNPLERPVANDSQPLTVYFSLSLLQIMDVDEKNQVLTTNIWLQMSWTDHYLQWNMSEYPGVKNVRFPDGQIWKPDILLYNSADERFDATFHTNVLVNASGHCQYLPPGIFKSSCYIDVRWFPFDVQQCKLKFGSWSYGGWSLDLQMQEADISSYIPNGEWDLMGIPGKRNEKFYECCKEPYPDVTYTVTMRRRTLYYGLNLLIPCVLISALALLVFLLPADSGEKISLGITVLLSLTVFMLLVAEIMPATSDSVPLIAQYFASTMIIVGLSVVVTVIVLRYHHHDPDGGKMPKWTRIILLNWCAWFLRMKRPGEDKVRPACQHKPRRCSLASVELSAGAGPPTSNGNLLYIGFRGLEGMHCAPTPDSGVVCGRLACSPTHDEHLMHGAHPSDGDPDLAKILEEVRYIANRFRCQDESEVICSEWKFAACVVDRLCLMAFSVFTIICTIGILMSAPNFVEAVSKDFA

Broadly, the Ki is a dissociation constant, usually derived from enzyme kinetics or from competition with a known ligand. The EC50 is the concentration giving half of the maximal effect. A word on the Emax: it is the size of the effect at its maximum, as opposed to the concentration needed.

Chain of Neuronal acetylcholine receptor; alpha4/beta2 (P09483 whole entry): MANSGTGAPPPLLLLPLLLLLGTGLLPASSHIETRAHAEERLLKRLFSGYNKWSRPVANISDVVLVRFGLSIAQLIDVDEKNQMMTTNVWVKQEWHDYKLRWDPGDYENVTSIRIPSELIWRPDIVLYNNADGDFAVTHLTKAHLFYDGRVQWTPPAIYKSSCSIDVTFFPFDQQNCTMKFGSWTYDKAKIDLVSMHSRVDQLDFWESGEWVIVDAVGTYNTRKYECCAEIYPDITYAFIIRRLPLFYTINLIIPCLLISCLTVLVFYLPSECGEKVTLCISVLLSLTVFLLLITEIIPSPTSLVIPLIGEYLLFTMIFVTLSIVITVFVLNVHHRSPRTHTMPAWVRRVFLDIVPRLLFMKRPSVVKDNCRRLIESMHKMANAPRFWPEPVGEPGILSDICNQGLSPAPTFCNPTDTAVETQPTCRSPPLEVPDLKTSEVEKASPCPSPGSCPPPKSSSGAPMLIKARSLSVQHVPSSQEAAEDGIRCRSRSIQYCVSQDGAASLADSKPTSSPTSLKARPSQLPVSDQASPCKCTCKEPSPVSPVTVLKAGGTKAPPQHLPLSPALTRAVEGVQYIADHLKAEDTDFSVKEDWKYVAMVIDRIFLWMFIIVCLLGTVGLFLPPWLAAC
Chain of Neuronal acetylcholine receptor; alpha4/beta2 (P12390 whole entry): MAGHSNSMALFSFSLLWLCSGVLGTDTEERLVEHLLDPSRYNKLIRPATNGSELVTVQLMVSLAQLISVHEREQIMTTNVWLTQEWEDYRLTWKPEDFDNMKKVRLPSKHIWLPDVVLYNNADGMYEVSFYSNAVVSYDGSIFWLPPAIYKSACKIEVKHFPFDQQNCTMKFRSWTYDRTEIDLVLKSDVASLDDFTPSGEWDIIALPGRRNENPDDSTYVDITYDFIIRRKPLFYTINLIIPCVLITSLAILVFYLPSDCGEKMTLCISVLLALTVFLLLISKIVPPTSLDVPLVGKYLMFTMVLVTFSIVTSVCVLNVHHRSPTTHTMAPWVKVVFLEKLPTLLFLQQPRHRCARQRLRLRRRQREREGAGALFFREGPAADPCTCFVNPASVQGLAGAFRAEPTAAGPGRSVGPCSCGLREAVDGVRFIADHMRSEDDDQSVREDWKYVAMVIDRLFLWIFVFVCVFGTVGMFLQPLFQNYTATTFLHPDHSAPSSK
T1 sequence (Q05941 whole entry): as the sequence (Q05941 whole entry) above
Chain of Neuronal acetylcholine receptor; alpha3/beta4 (P04757 whole entry): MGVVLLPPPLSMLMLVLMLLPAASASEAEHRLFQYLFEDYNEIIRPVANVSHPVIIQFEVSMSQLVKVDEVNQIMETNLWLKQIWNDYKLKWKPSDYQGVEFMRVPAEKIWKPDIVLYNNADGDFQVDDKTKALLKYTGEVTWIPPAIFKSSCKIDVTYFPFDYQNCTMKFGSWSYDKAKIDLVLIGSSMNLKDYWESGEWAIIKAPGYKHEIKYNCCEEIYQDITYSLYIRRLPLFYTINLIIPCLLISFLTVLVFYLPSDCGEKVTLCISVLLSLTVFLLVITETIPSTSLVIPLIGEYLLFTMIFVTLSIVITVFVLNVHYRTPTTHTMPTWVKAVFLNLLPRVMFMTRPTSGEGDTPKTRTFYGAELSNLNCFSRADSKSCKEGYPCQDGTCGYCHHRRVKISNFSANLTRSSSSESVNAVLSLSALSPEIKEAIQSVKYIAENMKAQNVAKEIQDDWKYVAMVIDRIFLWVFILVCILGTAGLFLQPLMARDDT
Chain of Neuronal acetylcholine receptor; alpha3/beta4 (P12392 whole entry): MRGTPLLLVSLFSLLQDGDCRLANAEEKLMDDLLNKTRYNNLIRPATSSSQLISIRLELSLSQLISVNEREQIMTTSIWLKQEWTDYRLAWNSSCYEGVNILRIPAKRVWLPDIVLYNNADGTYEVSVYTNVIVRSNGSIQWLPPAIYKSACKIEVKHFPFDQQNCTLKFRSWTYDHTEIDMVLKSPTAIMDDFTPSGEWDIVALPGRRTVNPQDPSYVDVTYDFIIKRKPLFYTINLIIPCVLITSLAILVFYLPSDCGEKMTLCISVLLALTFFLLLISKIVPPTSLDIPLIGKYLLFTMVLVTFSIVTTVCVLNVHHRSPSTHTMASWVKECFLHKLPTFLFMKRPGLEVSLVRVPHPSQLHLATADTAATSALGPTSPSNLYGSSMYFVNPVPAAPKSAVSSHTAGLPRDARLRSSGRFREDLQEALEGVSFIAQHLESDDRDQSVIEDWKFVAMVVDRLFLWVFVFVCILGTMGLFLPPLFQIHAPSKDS

As to `O=C(CCCCN1CCOCC1)Nc1ccc(-c2ccc3[nH]ccc3c2)cc1`, the Ki in test [1] was 0.31 µM; in test [2] it was above 10 µM; in test [3] it was above 10 µM. Further, the EC50 in test [4] came out at 0.997 µM.

`O=C(CCCCN1CCCCC1)Nc1cc(-c2ccccc2)[nH]n1`: the results for the Ki in test [1], in test [2] and in test [3] were 0.66 µM, above 50 µM and above 10 µM, respectively.

With `CN1CCN(CCCCC(=O)Nc2ccc(-c3cccnc3)cc2)CC1`, the figures for the Ki in test [1] and in test [3] were 9.33 µM and 313 µM, respectively.

`O=C(NCCCCN1CCCCC1)c1ccc(-c2cccnc2)cc1`: the values for the Ki in test [1], in test [2] and in test [3] were 1.4 µM, above 10 µM and above 50 µM, respectively.

As for `CN1C[C@@H]2C[C@H]1CN2c1ccc(-c2ccccc2)cc1`, the Ki in test [1] was 0.034 µM; in test [2], above 10 µM; in test [3], above 10 µM. Besides, the EC50 in test [4] was found to be 0.253 µM.

In the case of `O=C(CCCCN1CC2(COC2)C1)Nc1ccc(-c2ccccc2)cc1`, the values for the Ki in test [1], in test [2] and in test [3] were above 10 µM, above 10 µM and above 50 µM, respectively.

In the case of `CN1C[C@@H]2C[C@H]1CN2CCCCC(=O)Nc1ccc(-c2cccnc2)cc1`, the values for the Ki in test [1], in test [2] and in test [3] were above 10 µM, above 10 µM and above 100 µM, respectively.

Regarding `O=C(NCCCCN1CCCCC1)c1ccc(-c2ccccc2)cc1`, the values for the Ki in test [1], in test [2] and in test [3] were 0.41 µM, above 10 µM and above 10 µM, respectively.

Take `O=C(CCCCN1CCOCC1)Nc1ccc(-c2cccnc2)cc1`: the inhibition constant Ki in test [2] and in test [3] was above 10 µM in each case. In addition, the EC50 in test [4] amounted to 0.687 µM; in test [5] it was 42 µM. Further, the Emax in test [6] stood at 104%.

For the compound `c1ccc(-c2ccc(N3CCOCC3)nn2)cc1`, the Ki in test [1] is above 10 µM; in test [2], above 100 µM; in test [3], above 1000 µM.

For the compound `c1ccc(-c2ccc(N3CCCCC3)nn2)cc1`, the Ki in test [1], in test [2] and in test [3] was above 10 µM in each case.

Turning to `CN1C[C@@H]2C[C@H]1CN2CCCCNC(=O)c1ccc(-c2ccccc2)cc1`, the Ki in test [1] was 6.1 µM; in test [2], above 10 µM; in test [3], above 10 µM.

Regarding `c1cc2cc(-c3ccc(N4CCOCC4)nn3)ccc2[nH]1`, the Ki in test [1], in test [2] and in test [3] was above 10 µM throughout.

`CN1C[C@@H]2C[C@H]1CN2c1ccc(-c2ccccc2)nn1` displayed a Ki in test [3] above 50 µM.

`CN1CCN(CCCCC(=O)Nc2ccc(-c3ccccc3)cc2)CC1`: the Ki in test [1] is 1.62 µM; in test [3] it was 88.1 µM.

As for `CN1CCN(c2ccc(-c3ccccc3)cc2)CC1`, the Ki in test [1] is 7.7 µM; in test [2] it was above 10 µM; in test [3] it was above 10 µM.

In the case of `O=C(CCCCN1CCCCC1)Nc1ccc(-c2ccccc2)cc1`, the Ki in test [1] is 0.19 µM; in test [2], above 10 µM; in test [3] it was 2.6 µM.

Take `CN1CCN(CCCCNC(=O)c2ccc(-c3ccccc3)cc2)CC1`: the Ki was 5.4 µM in test [1], above 10 µM in test [2] and above 100 µM in test [3].

Take `CN1CCN(CCCCNC(=O)c2ccc(-c3cccnc3)cc2)CC1`: the Ki in test [1], in test [2] and in test [3] was above 10 µM each time.

Consider `CN1C[C@@H]2C[C@H]1CN2CCCCNC(=O)c1ccc(-c2cccnc2)cc1`, for which the Ki in test [1], in test [2] and in test [3] was above 10 µM each time.

Take `CN1C[C@@H]2C[C@H]1CN2CCCCC(=O)Nc1ccc(-c2ccccc2)cc1`: the Ki in test [1] was 3.2 µM; in test [2], above 10 µM; in test [3] it was above 10 µM.

For `O=C(CCCCN1CCOCC1)Nc1cc(-c2ccccc2)[nH]n1`, the Ki in test [1] is 2.6 µM; in test [2], above 10 µM; in test [3] it was above 10 µM.

Turning to `O=C(CCCCN1CCOCC1)Nc1ccc(-c2ccccn2)cc1`, the Ki in test [1] was 0.33 µM; in test [2], above 10 µM; in test [3], above 10 µM.

`CN1C[C@@H]2C[C@H]1CN2c1ccc(-c2cccnc2)cc1`: the results for the Ki in test [1], in test [2] and in test [3] were 0.14 µM, above 10 µM and above 10 µM, respectively. Besides, the EC50 in test [4] was determined as 0.126 µM.

In the case of `O=C(CCCCN1CCOCC1)Nc1ccc(-c2cccnc2F)cc1`, the Ki was 0.085 µM in test [1], above 10 µM in test [2] and above 10 µM in test [3]. The figures for the EC50 in test [4] and in test [5] were 0.145 µM and 27.3 µM, respectively. Besides, the Emax in test [6] stood at 136%.

With `O=C(CCCCN1CC2(COC2)C1)Nc1ccc(-c2cccnc2)cc1`, the Ki was above 10 µM in test [1], above 10 µM in test [2] and above 50 µM in test [3].

Consider `O=C(CCCCN1CCOCC1)Nc1ccc(-c2ccncc2)cc1`, for which the figures for the Ki in test [1], in test [2] and in test [3] were 0.35 µM, above 10 µM and above 10 µM, respectively. Besides, in test [4], the EC50 was determined as 0.522 µM.

For the compound `CN1CCN(c2ccc(-c3cccnc3)cc2)CC1`, the Ki is 9.4 µM in test [1], above 10 µM in test [2] and above 10 µM in test [3].

Consider `c1ccc(-c2ccc(N3CCOCC3)cc2)cc1`, for which the Ki in test [1], in test [2] and in test [3] was above 10 µM in each case.

With `CN1CCN(c2ccc(-c3ccccc3)nn2)CC1`, the Ki is 4.07 µM in test [1], 0.417 µM in test [2] and above 10 µM in test [3].

For the compound `c1ccc(-c2ccc(N3CCCCC3)cc2)cc1`, the Ki in test [1], in test [2] and in test [3] was above 10 µM in each case.

On to `c1cncc(-c2ccc(N3CCCCC3)cc2)c1`, for which the Ki in test [1], in test [2] and in test [3] was above 10 µM each time.

Consider `CN1CCN(CCCCC(=O)Nc2cc(-c3ccccc3)[nH]n2)CC1`, for which the Ki in test [1], in test [2] and in test [3] was above 10 µM in each case.

Turning to `c1cncc(-c2ccc(N3CCOCC3)cc2)c1`, the Ki in test [1] and in test [3] was above 10 µM in each case.

Turning to `O=C(CCCCN1CCOCC1)Nc1ccc(-c2ccccc2)nn1`, the Ki in test [1], in test [2] and in test [3] was above 10 µM throughout.

On to `O=C(CCCCN1CCCCC1)Nc1ccc(-c2cccnc2)cc1`, for which the Ki in test [1] is 0.22 µM; in test [2], above 10 µM; in test [3] it was above 10 µM.
